High-throughput results deposited in PubChem BioAssay by Sanford-Burnham Center for Chemical Genomics.
SUMO1-SIM PPI = modulators of human SUMO1-mediated protein-protein interactions; AID 602429; actives 0.33% (n = 360,000); inhibition, % at 20 µM; SUMO1 binding to a labelled peptide, TR-FRET, 1 h; P63165; in the data active = inhibition above about 37%
Target sequence (P63165 whole entry, looked up): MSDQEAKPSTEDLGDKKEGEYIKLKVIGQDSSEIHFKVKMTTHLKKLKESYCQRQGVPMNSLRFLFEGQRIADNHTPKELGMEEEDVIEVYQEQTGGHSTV
LMPTP inh = LMPTP (human) inhibition; P24666; recombinant LMPTP-A, OMFP fluorogenic substrate, fluorescence intensity; inhibition, % at 20 µM; actives 0.22% (n = 360,000);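 active = compounds that cut the enzyme signal by at least half of the control window in the single-dose screen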;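 also: plate controls were DMSO wells with enzyme plus substrate for no effect and substrate without enzyme for full effect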
Target sequence (P24666 whole entry, looked up): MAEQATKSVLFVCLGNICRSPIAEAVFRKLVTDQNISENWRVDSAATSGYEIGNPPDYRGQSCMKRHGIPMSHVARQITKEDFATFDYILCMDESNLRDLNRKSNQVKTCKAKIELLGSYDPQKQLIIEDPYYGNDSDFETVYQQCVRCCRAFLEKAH
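test system = LMPTP-A | amount = 0.625 nM LMPTP-A final | reagent = fluorogenic phosphatase substrate OMFP at 400 µM final | incubation = 50 min at room temperature | benchmarks = no-enzyme low control, uninhibited high control | medium = Bis-Tris pH 6.0, DTT, detergent | signal = fluorescence intensity of OMFP turnover product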
CSN deneddyl inh = blocks human CSN-mediated cullin deneddylation; inhibition, % at 12.5 µM; Purified CSN, SCF-Nedd8-OG deneddylation, fluorescence polarization; Q92905; AID 651999; actives 0.38% (n = 360,000);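 active = pattern-corrected inhibition above about 35%, with an unprinted fluorescence ratio check between 0.5 and 1.5, limit read from the data, passing the limit was not always enough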;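 also: 0% = enzyme with substrate and 100% = substrate without enzyme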
Target sequence (Q92905 whole entry, looked up, one chain of several): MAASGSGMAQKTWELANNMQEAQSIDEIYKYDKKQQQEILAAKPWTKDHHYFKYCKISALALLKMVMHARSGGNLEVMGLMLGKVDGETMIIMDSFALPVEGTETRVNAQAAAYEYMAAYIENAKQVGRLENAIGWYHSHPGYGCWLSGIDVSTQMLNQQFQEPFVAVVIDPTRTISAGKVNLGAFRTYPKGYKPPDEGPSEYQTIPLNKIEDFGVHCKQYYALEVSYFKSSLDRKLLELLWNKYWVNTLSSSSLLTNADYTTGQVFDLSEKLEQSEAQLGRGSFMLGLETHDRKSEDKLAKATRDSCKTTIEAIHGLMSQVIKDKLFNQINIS
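Schedule: reaction 90 min, room temperature / Assay system: HEK293T-derived human Csn5 enzyme / Input: Csn5 at 0.24 nM final / Measure: inhibition of Csn5 cleavage, % / Control set: substrate-only high control, full reaction low control / Technique: fluorescence polarization of the substrate / Buffer or medium: Tris/NaCl/DTT buffer, pH 7.5 / Reagent: SCFSkp2-Nedd8OG substrate at 10 nM final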
Scp-1 inhibitor = blocks human Scp-1 phosphatase activity; AID 493091; Recombinant Scp1, phosphopeptide, malachite green phosphate absorbance; actives 0.88% (n = 340,000); inhibition, % at 20 µM; Q9GZU7;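 active = inhibition above about 50% at 20 µM, limit read from the data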;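 also: plate controls were DMSO wells with enzyme for no effect and wells lacking enzyme for full effect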
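Test system: SCP-1 phosphatase catalytic domain, residues 76-261 | Compound dosing: One concentration, 20 µM, with 1.0% DMSO | Schedule: 45 min room-temperature reaction, 5 min colour, 30 min stabiliser | Detection: Absorbance at 630 nm | Read-out basis: % inhibition of SCP-1 phosphate liberation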
STEP inh = STEP (human) phosphatase inhibition; P54829; recombinant STEP, OMFP fluorogenic substrate, fluorescence; inhibition, % at 20 µM; actives 0.25% (n = 360,000); AID 588621;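 active = inhibition at 20 µM, scaled per plate between control wells, above about 37%, limit read from the data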;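 also: 0% = DMSO with enzyme and substrate and 100% = substrate only without enzyme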
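Measure: Control-normalized % inhibition with plate pattern correction | Test system: STEP phosphatase, cell-free reaction | Medium: pH 6.0 Bis-Tris with DTT and Tween 20 | Technique: Fluorescence, 480/540 nm | Times: Reaction 20 min, ambient temperature | Doses: Single compound dose of 20 µM, 1% DMSO final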
DNMT1 block = DNMT1 (human) enzyme inhibition; AID 588458; inhibition (reported as % activation of signal), % at 10 µM; DNMT1 molecular beacon, Hinp1I cleavage, fluorescence; actives 0.83% (n = 360,000); in the data active = inhibition above about 50%
Scp1 confirm = confirmation of human Scp-1 phosphatase inhibitors. recombinant SCP-1 catalytic domain, phosphate release, malachite green absorbance. shares compounds with Scp-1 inhibitor. actives 61% (n = 2,500). inhibition, % at 20 µM. AID 540281;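 also: plate controls were DMSO with enzyme for no effect and buffer wells lacking enzyme for full effect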
Scp-1 MG ctr = counter-screen for Scp-1 inhibitors: colorimetric interference. shares compounds with Scp-1 inhibitor. Colorimetric interference counterscreen, malachite green absorbance 630 nm. apparent inhibition (interference), % at 20 µM. 2,500 tested, under 10 active. AID 540313;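 also: compounds added after enzyme reaction finished so only phosphate colour detection is probed; plate controls were DMSO wells with completed Scp-1 reaction for no effect and substrate wells lacking enzyme for full effect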
Scp-1 Tm shift = binds human Scp-1, shifting its melting temperature; shares compounds with Scp-1 inhibitor; Recombinant SCP1, Sypro Orange thermal shift Tm; thermal shift relative to vanadate control, % at 40 µM; actives 25% (n = 1,500); AID 540329;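 active = substances whose mean melting-temperature shift, as a percentage of the reference inhibitor's shift, reaches about 5.3%, limit read from the data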;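 also: 0% = Tm of DMSO wells and 100% = Tm with sodium orthovanadate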
DNMT1 interf DR = counter-screen for DNMT1 inhibitors: spectral interference, dose response. molecular beacon fluorescence. IC50, µM. shares compounds with DNMT1 block. 200 tested, under 10 active; call rule not given here
DNMT1 confirm = confirmation of human DNMT1 inhibitors; inhibition, % at 10 µM; actives 8% (n = 2,300); shares compounds with DNMT1 block; AID 602385; DNMT1 molecular beacon HinP1I cleavage, fluorescence;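 active = average inhibition of at least 30% in the single-concentration confirmation test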
DNMT1 interf = beacon fluorescence artifact counter-screen; actives 1% (n = 2,300); shares compounds with DNMT1 block; DNMT1 molecular beacon spectral interference counterscreen, fluorescence 485/520; activation (fluorescence interference), % at 10 µM;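 active = activation of at least 30% at 10 µM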;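 also: DNMT1 catalytic domain with a HinP1I cleavage step and a FAM/dabcyl DNA beacon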
MMP2 cntr CSN = blocks human MMP-2 in a CSN deneddylation counter-screen; shares compounds with CSN deneddyl inh; recombinant MMP-2, FRET substrate fluorescence, 60 min; inhibition, % at 16.6 µM; actives 33% (n = 540); AID 720655;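 active = corrected plate-normalized z-score of 5 or more, or -5 or less, or inhibition of 15% or more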;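 also: plate controls were DMSO wells with enzyme for no effect and buffer wells lacking MMP-2 for full effect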
Thrombin counter = thrombin (bovine) inhibition, counter-screen for CSN hits; shares compounds with CSN deneddyl inh; actives 49% (n = 540); bovine thrombin cleavage of Ub4-pepOG, fluorescence polarization; inhibition, % at 16.6 µM;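 active = inhibition at or above a set limit, with a fluorescence interference ratio between 0.5 and a set maximum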
Starred values were filed as active, the others as inactive; . = not tested or not shown. In the library only some 1.9% were active in any assay of this set; here they are far more common.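 The calls were made as follows, unless noted: active = inhibition of at least 30% at 20 µM; inactive = the rest.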

SMILES	SUMO1-SIM PPI	LMPTP inh	CSN deneddyl inh	Scp-1 inhibitor	STEP inh	DNMT1 block	DNMT1 confirm	DNMT1 interf	others
C=CCSc1nc2c(c(-c3ccsc3)c1C#N)CN(C)CC2	-44	23	-6	-4	1	52*	2	3
O=C(O)CCn1cc(C=C2C(=O)NC(=S)NC2=O)c(-c2cc3ccccc3oc2=O)n1	10	0	12	87*	2	53*	.	.	Scp1 confirm=69*;Scp-1 MG ctr=-9;Scp-1 Tm shift=-9
Cc1ccc(N2C(=O)NC(=O)/C(=C\c3cc(C)n(-c4sc5c(c4C#N)CCCC5)c3C)C2=O)cc1	51*	2	22	2	3	70*	20	-5	DNMT1 interf DR=>99
C=CCN1C(=O)NC(=O)/C(=C\c2ccc(-c3ccccc3[N+](=O)[O-])o2)C1=O	-10	0	0	12	3	4	.	.
Cc1cc(/C=C2\C(=O)NC(=O)N(c3ccc(Cl)cc3)C2=O)c(C)n1-c1cccc(C(=O)O)c1	19	1	15	52*	13	74*	6	0	Scp1 confirm=51*;Scp-1 MG ctr=-4;Scp-1 Tm shift=6.9*
C[C@]12CCC3C(CC[C@H]4C[C@@H](O)CC[C@]34C)C1=CC[C@@H]2O (stereo partly specified)	-4	1	-2	.	2	6	.	.
O=C1NC(=O)C2(CCN(c3ccccc3)CC2)C(=O)N1	3	-1	0	-8	-1	-3	.	.
CCCNC(=O)c1c(N)n(CC2CCCO2)c2nc3ccccc3nc12 (stereo unspecified)	44*	4	40*	7	5	61*	2	5
CCOc1cccc(N2C(=O)/C(=C/c3ccco3)C(=O)NC2=S)c1	56*	34	39*	74*	56*	98*	80*	0	Scp1 confirm=70*;Scp-1 MG ctr=-11;Scp-1 Tm shift=6.4*;DNMT1 interf DR=>99;MMP2 cntr CSN=34*;Thrombin counter=10
COc1ccc(C(=O)O)cc1OC	6	-1	3	-4	-21	-5	.	.
C[C@]12CCC3C(CC[C@H]4C[C@@H](O)[C@H](O)C[C@]34C)C1CC[C@@H]2O (stereo partly specified)	8	0	1	-4	-4	12	.	.
C[C@@H]1CN([C@@H](C)CO)C(=O)CCCn2nncc2CO[C@@H]1CN(C)C(=O)Oc1cccc2ccccc12	0	-1	2	.	0	0	.	.
O=C1CC2OCC=C3CN4CCC56c7ccccc7N1C5C2C3CC46O (stereo unspecified)	4	2	-3	.	3	6	.	.
O=C1NC(=O)N(CCc2ccc(F)cc2)C(=O)/C1=C/c1ccco1	80*	66*	43*	92*	48*	98*	5	0	Scp1 confirm=66*;Scp-1 MG ctr=-16;Scp-1 Tm shift=-1
COc1ccc(CN2C(=O)NC(=O)/C(=C\c3ccco3)C2=O)cc1	22	29	62*	82*	11	86*	28	-5	Scp1 confirm=58*;Scp-1 MG ctr=-22;Scp-1 Tm shift=5.5*;DNMT1 interf DR=>99;MMP2 cntr CSN=20*;Thrombin counter=15*
COc1nc2ccccc2c(=O)n1-c1ccc(C)cc1	3	1	1	-2	-2	88*	1	3
CCOC(=O)[C@]12Cc3cc(C)ccc3[C@H]1N(Cc1ccccc1)C(=O)c1cc(F)c(F)cc12	5	4	1	.	.	.	.	.
COc1ccccc1/C=C1\C(=O)NC(=S)N(c2ccccc2)C1=O	9	-2	5	15	0	-2	.	.
CCOC(=O)c1cc2c(cn1)[C@@H](CCO)NC2	8	-1	-1	-5	0	-2	.	.
CCOC(=O)C1(CCc2ccccc2)CCN(CC(O)CO)CC1 (stereo unspecified)	5	0	-1	-10	-3	2	.	.
Cc1cc(/C=C2/C(=O)NC(=O)N(c3ccc(Br)cc3)C2=O)c(C)n1C	-8	1	13	-5	-1	-4	.	.
O=C(O)C1C2CCC(O2)C1C(=O)Nc1cccc(Br)c1 (stereo unspecified)	1	0	3	-9	0	79*	3	4
O=c1[nH]c(O)c(/C=C2\C=Nc3ccc(OCc4ccccc4)cc32)c(=O)[nH]1	4	1	5	-5	0	71*	8	0
CCOC(=O)CC1c2ccccc2-n2nncc2CN1CC1CCCCC1 (stereo unspecified)	7	1	-2	.	10	5	.	.
CC1C(=O)OC2CCN3CC4OC4(COC(=O)C(C)(O)C1(C)O)C23 (stereo unspecified)	4	-1	1	0	-4	-4	.	.
O=C1NC(=O)N(c2ccc3c(c2)OCO3)C(=O)/C1=C\c1ccc(-c2ccccc2C(=O)O)o1	24	4	16	56*	12	90*	8	-1	Scp1 confirm=52*;Scp-1 MG ctr=-11;Scp-1 Tm shift=3
Cc1cc(/C=C2\C(=O)NC(=O)N(c3ccc(Br)cc3)C2=O)c(C)n1-c1cc(C(=O)O)cc(C(=O)O)c1	28	5	26	60*	6	83*	3	-4	Scp1 confirm=42*;Scp-1 MG ctr=-16;Scp-1 Tm shift=-1
CC(C)OCCCNC(=O)c1c(N)n(CC2CCCO2)c2nc3ccccc3nc12 (stereo unspecified)	40*	13	36*	1	4	85*	1	9
COc1ccc(CC2NCC(O)C2OC(C)=O)cc1 (stereo unspecified)	-2	0	-1	-4	-1	1	.	.
